The values below come from ChEMBL document CHEMBL1131314, “New cyclooxygenase-2/5-lipoxygenase inhibitors. 1. 7-tert-buty1-2,3-dihydro-3,3-dimethylbenzofuran derivatives as gastrointestinal safe antiinflammatory and analgesic agents: discovery and variation of the 5-keto substituent” (J Med Chem, 1998).

Assay [1] has as its target T1, Prostaglandin G/H synthase 2 (Homo sapiens, UniProt P35354).
T1 sequence (P35354 whole entry): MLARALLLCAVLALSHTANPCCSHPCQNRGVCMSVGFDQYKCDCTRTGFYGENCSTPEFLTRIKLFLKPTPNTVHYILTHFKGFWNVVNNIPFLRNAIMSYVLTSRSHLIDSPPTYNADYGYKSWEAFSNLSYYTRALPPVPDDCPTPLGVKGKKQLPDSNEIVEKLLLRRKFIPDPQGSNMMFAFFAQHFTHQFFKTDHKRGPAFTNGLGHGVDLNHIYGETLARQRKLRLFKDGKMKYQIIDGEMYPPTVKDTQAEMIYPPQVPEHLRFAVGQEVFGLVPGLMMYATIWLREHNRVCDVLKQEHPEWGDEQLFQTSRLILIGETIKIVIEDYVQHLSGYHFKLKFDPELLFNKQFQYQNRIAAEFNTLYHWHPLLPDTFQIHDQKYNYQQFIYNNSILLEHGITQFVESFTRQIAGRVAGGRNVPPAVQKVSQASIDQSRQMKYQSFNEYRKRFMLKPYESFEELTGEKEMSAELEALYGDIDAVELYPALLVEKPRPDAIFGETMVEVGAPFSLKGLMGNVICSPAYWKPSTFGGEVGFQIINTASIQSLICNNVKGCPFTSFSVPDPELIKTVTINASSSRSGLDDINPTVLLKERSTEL

Assay [2] relates to Rattus norvegicus. Put plainly: Carrageenan paw edema index (CPE index) as ratio of the reduction in paw volume relative to tebufelone at a po (peroral) dose of 50 mg/kg. It counts as functional. (The carrageenan paw model is a standard test of acute inflammation.)
The target in assay [3] is T2, Prostaglandin G/H synthase 1 (Homo sapiens, UniProt P23219). The experiment in a line: Tested for selectivity for inhibition of human platelet derived COX-1 and recombinant human COX-2. An outline of the steps: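 COX-1 was microsomes from human platelet concentrate and COX-2 was a sonicated lysate of Sf9 cells infected with baculovirus carrying human COX-2 cDNA. Each enzyme was added to AA (33 µM) and SnCl2 (0.5 mg/mL) in 50 mM Tris-HCl pH 7.5 and run 5 min at 37 °C, then stopped with HCl. PGF2α was measured by EIA, in duplicate. The value is IC50 COX-1/IC50 COX-2.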

The target in assay [4] is T2, Prostaglandin G/H synthase 1. Put plainly: Concentration (in uM) to inhibit 50% of Prostaglandin G/H synthase 1 (COX-1) and is expressed in IC50. In outline:
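Human platelet microsomal fraction as enzyme, stored at -70 °C. Run 5 min at 37 °C, started by enzyme, stopped with HCl. PGF2α read by EIA, duplicates. IC50 taken from the percent-inhibition versus concentration curve.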

Assay [5] has as its system Mus musculus. The experiment in a line: % reduction in phenylquinone-induced abdominal constriction (PAC) at po (peroral) dose of 70 mg/kg in mice. It counts as functional, Abdomen.
Assay [6] has as its system Mus musculus. The experiment in a line: Compound was tested for % reduction in phenylquinone-induced abdominal constriction (PAC) at po (peroral) dose of 70 mg/kg in mice. It counts as functional. The settings on record: Abdomen.
The target of assay [7] is Arachidonate 5-lipoxygenase (Rattus norvegicus). The experiment in a line: The compound was tested for the concentration (in uM) to inhibit 50% of 5-Lipoxygenase (5-LOX) and is expressed in IC50.
The species entered for assay [8] is Mus musculus. Put plainly: The compound was tested for the concentration to inhibit 50% of phenylquinone-induced abdominal constriction (PAC). It counts as functional. The settings on record: Abdomen.

T2 sequence (P23219 whole entry): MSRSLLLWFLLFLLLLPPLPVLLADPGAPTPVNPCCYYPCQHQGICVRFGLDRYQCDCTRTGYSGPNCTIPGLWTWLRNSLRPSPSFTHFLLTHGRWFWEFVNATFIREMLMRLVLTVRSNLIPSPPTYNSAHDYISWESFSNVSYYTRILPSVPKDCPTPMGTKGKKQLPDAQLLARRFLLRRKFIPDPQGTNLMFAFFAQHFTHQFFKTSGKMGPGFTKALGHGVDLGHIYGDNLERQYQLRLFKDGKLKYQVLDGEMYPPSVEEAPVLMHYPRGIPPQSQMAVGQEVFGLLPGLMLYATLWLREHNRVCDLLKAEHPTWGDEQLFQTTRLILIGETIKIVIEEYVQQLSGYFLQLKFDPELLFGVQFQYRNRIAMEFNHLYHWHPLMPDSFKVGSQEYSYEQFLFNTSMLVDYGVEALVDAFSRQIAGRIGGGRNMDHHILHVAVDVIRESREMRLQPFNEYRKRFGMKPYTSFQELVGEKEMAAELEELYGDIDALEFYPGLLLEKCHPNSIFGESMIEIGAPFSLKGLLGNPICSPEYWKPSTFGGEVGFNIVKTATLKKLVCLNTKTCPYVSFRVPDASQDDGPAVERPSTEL

Broadly, the IC50 is the concentration at which inhibition is half-maximal. Read a low IC50 as greater potency. As for `CC(C)(C)c1cc(C(=O)CS(=O)(=O)CC2CC2)cc2c1OCC2(C)C`, the figures for the IC50 in assay [1] and in assay [4] were 2000 nM and 5000 nM, respectively. Further, the CPE index in assay [2] is 0. In addition, in assay [3], the Selectivity came to 2.5.
Turning to `CC(C)(C)c1cc(C(=O)C2CCCCC2)cc2c1OCC2(C)C`, the CPE index in assay [2] was determined as 0.36.
`CC(C)(C)c1cc(C(=O)CCC2CC2)cc2c1OCC2(C)C` registered a Reduction in assay [5] of 58%. In addition, the CPE index in assay [2] was found to be 0.18.
For `CC(C)(C)c1cc(C(=O)C2CC2)cc2c1OCC2(C)C` the same measures were 85% and 0.67.
As for `CC(C)(C)c1cc(C(=O)C[S+]([O-])CC2CC2)cc2c1OCC2(C)C` (centres undefined), the half-maximal inhibitory concentration (IC50) in assay [1] came out at 4000 nM; in assay [4], 20000 nM. Further, in assay [2], the CPE index worked out at 0.04. For the same molecule, the Selectivity in assay [3] was 5.
Usually ED50 stands for the dose that gives a 50% effect, or the effect in half of the subjects. A higher ED50 goes with weaker potency. For the molecule `CC(C)(Cl)CC(=O)c1cc(C(C)(C)C)c2c(c1)C(C)(C)CO2`, the IC50 amounted to 100 nM in assay [1], 8000 nM in assay [7] and 1000 nM in assay [4]. For the same molecule, the CPE index in assay [2] stood at 1.2. The molecule also yielded a 50% effective dose (ED50) in assay [6] of 16 mg/kg.
`CC(C)(C)c1cc(C(=O)/C=C/CC2CC2)cc2c1OCC2(C)C`: the IC50 in assay [1] is 250 nM; in assay [4] it was 800 nM. The CPE index in assay [2] was 0.18.
As for `CC(O)c1cc(C(C)(C)C)c2c(c1)C(C)(C)CO2` (centres undefined), the CPE index in assay [2] is recorded as 0.
Molecule `CSCC(=O)c1cc(C(C)(C)C)c2c(c1)C(C)(C)CO2` yielded a Reduction in assay [5] of 35%. Besides, the CPE index in assay [2] was 1.77.
Take `CC(C)CCCC(=O)c1cc(C(C)(C)C)c2c(c1)C(C)(C)CO2`: the IC50 was found to be 4500 nM in assay [1], 15000 nM in assay [7] and 15000 nM in assay [4]. For the same molecule, in assay [2], the CPE index amounted to 0.36. For the same molecule, the Selectivity in assay [3] amounted to 3.3.
For the molecule `CC(C)(C)c1cc(C(=O)C2CCCC2)cc2c1OCC2(C)C`, the Reduction in assay [5] amounted to 56%. In addition, the CPE index in assay [2] turned out to be 0.65.
For `CC(C)(C)c1cc(C(=O)c2ccccc2Cl)cc2c1OCC2(C)C`, in assay [2], the CPE index worked out at 0.
The same measure, in the same setting: the figure for `CSCCC(=O)c1cc(C(C)(C)C)c2c(c1)C(C)(C)CO2` is 0.7.
In assay [8], `CCC(=O)c1cc(C(C)(C)C)c2c(c1)C(C)(C)CO2` yielded a median effective dose (ED50) of 20 mg/kg. In addition, the CPE index in assay [2] is 1.14.
Turning to `CCCCCC(=O)c1cc(C(C)(C)C)c2c(c1)C(C)(C)CO2`, the IC50 in assay [1] is 90 nM; in assay [4], over 10000 nM. The CPE index in assay [2] is 0.4. Moreover, in assay [3], the Selectivity is over 111.
In the case of `CC(C)=CC(=O)c1cc(C(C)(C)C)c2c(c1)C(C)(C)CO2`, the Reduction in assay [5] came to 50%. Also, in assay [2], the CPE index amounted to 1.22.
For the molecule `CC(C)(C)c1cc(C(=O)c2ccc(F)cc2)cc2c1OCC2(C)C`, in assay [2], the CPE index stood at 0.52.
Turning to `CC(C)(C)c1cc(C(=O)c2ccccc2)cc2c1OCC2(C)C`, the IC50 in assay [1] came out at 7 nM; in assay [4], 150 nM. Further, in assay [5], the Reduction is 34%.
As to `CC(C)(C)c1cc(C(=O)CC2CC2)cc2c1OCC2(C)C`, the CPE index in assay [2] is on record as 1.06.
On to `C#CCCCC(=O)c1cc(C(C)(C)C)c2c(c1)C(C)(C)CO2`, for which the IC50 was 15 nM in assay [1] and 60 nM in assay [4].
For `CC(C)(C)c1cc(C(=O)CCCC2CC2)cc2c1OCC2(C)C`, in that order: 220 nM and 7000 nM.
For `CC(=O)c1cc(C(C)(C)C)c2c(c1)C(C)(C)CO2`, in assay [5], the Reduction was 78%. In assay [2], the CPE index is given as 0.92.
For `CC(=O)SCC(=O)c1cc(C(C)(C)C)c2c(c1)C(C)(C)CO2`, in that order: 64% and 0.95.
As for `COCCOCC(=O)c1cc(C(C)(C)C)c2c(c1)C(C)(C)CO2`, the CPE index in assay [2] turned out to be 0.52.
Consider `CN(C)CCC(=O)c1cc(C(C)(C)C)c2c(c1)C(C)(C)CO2`, for which the CPE index in assay [2] is 0.32.
With `CC(C)C(=O)c1cc(C(C)(C)C)c2c(c1)C(C)(C)CO2`, the 50% effective dose (ED50) in assay [8] was 22 mg/kg. In assay [2], the CPE index was 1.25.
For `CC(C)(C)c1cccc2c1OCC2(C)C`, the CPE index in assay [2] stood at 0.31.
As to `CC(C)(C)c1cc(C(=O)CS(C)(=O)=O)cc2c1OCC2(C)C`, the CPE index in assay [2] is 0.
On to `CC(C)(C)C(=O)c1cc(C(C)(C)C)c2c(c1)C(C)(C)CO2`, for which the CPE index in assay [2] was found to be 0.3.
In the case of `C#CCCCC(=O)c1cc(C(C)(C)C)c(O)c(C(C)(C)C)c1` [TEBUFELONE], the IC50 in assay [1] is 100 nM; in assay [4], 250 nM.
For `CCCCC(=O)c1cc(C(C)(C)C)c2c(c1)C(C)(C)CO2`, in that order: 40 nM and 2000 nM.
Consider `CC(C)(C)c1cc(C(=O)CSCC2CC2)cc2c1OCC2(C)C`, for which the results for the IC50 in assay [1] and in assay [4] were 400 nM and 650 nM, respectively. This molecule also came in with a Reduction in assay [5] of 54%. In addition, the CPE index in assay [2] is reported as 0.62. The Selectivity in assay [3] worked out at 1.6.
For the molecule `C[S+]([O-])CC(=O)c1cc(C(C)(C)C)c2c(c1)C(C)(C)CO2` (centres undefined), the 50% effect level in assay [8] (ED50) was put at a dose of 20 mg/kg. In addition, the CPE index in assay [2] is on record as 1.01.
As for `CC(=O)OCC(=O)c1cc(C(C)(C)C)c2c(c1)C(C)(C)CO2`, the CPE index in assay [2] is recorded as 0.21.
Turning to `CCCC(=O)c1cc(C(C)(C)C)c2c(c1)C(C)(C)CO2`, the half-maximal inhibitory concentration (IC50) in assay [1] and in assay [4] was 95 nM in each case. In assay [5], this molecule came in with a Reduction of 85%.
With `CN(CC(=O)c1cc(C(C)(C)C)c2c(c1)C(C)(C)CO2)CC1CC1`, the results for the IC50 in assay [1] and in assay [4] were 2500 nM and 30000 nM, respectively. Also, the CPE index in assay [2] stood at 0.38.
